Measurements from ChEMBL document CHEMBL1156914, “Novel inhibitors of dengue virus methyltransferase: discovery by in vitro-driven virtual screening on a desktop computer grid” (J Med Chem, 2010).

Assays:
dengue virus type 2 = experiment: Antiviral activity against Dengue virus type 2 infected in human A549 cells assessed as decrease in viral E protein production by cell-based flavivirus immunodetection assay; assay type: functional, organism-based
[1] = Cytotoxicity against human A549 cells after 48 hrs; assay type: cell-based
Genome polyprotein [2] = target: T1, Genome polyprotein (dengue virus type 2, UniProt P12823); experiment: Inhibition of Dengue virus type 2 NS5 RNA methyltransferase SAM site with 0.1 % TX100
Genome polyprotein [3] = target: T1, Genome polyprotein; experiment: Inhibition of Dengue virus type 2 NS5 RNA methyltransferase SAM site
Genome polyprotein [4] = target: T1, Genome polyprotein; experiment: Inhibition of Dengue virus type 2 NS5 RNA methyltransferase RNA site with 0.1 % TX100
Summary of the method: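 Detergent-sensitivity variant of the SPA methyl-transfer assay: 0.1% Triton X-100 added to the reaction mix. Otherwise 25 nM DENV2 MTase, 40 nM biotinylated RNA, 20 min room-temperature preincubation, 0.56 μM [3H]AdoMet. Counts read after bead stop. Duplicate wells.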

Genome polyprotein [5] = target: T1, Genome polyprotein; experiment: Inhibition of Dengue virus type 2 NS5 RNA methyltransferase RNA site
Genome polyprotein [6] = target: T1, Genome polyprotein; experiment: Inhibition of Dengue virus type 2 NS5 RNA methyltransferase by spin-down assay
Genome polyprotein [7] = target: T1, Genome polyprotein; experiment: Inhibition of Dengue virus type 2 NS5 RNA methyltransferase at 8 nM enzyme concentration
Genome polyprotein [8] = target: T1, Genome polyprotein; experiment: Inhibition of Dengue virus type 2 NS5 RNA methyltransferase at 80 nM enzyme concentration

T1 sequence (P12823 2489-3388 limits assumed): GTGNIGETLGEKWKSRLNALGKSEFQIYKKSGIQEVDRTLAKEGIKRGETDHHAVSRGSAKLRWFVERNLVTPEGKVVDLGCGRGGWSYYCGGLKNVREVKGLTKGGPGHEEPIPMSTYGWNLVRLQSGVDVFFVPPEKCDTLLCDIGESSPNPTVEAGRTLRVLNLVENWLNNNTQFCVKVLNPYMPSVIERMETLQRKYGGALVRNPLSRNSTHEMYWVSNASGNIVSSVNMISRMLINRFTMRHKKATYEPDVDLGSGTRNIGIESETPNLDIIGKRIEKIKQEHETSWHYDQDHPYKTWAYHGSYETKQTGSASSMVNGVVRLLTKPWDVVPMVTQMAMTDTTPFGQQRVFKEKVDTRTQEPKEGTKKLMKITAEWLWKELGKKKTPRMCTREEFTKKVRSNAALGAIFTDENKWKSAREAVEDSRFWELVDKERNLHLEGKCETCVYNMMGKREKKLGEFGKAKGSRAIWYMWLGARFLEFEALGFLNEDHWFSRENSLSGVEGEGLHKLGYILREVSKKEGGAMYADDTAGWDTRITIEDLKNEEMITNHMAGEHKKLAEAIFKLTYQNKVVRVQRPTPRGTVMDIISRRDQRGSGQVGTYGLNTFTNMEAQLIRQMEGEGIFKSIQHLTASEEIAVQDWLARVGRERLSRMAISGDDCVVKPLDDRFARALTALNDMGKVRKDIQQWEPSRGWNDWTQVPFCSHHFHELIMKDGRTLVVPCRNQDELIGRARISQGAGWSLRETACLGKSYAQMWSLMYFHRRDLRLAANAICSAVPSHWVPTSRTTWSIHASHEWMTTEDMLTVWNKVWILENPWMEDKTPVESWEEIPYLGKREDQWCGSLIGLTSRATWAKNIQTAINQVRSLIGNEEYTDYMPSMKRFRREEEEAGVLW

## O=C(O)c1cnc2c([N+](=O)[O-])cccc2c1O
Dengue virus type 2
  EC50: > 100 µM
[1]
  CC50 at 48 h: > 100 µM
Genome polyprotein [2]
  IC50: 14.3 µM
Genome polyprotein [3]
  IC50: 14.3 µM

## O=C(O)c1ccc(S(=O)(=O)c2ccc(C(=O)O)cc2)cc1
Genome polyprotein [2]
  IC50: > 100 µM
Genome polyprotein [3]
  IC50: 29.9 µM

## NC(=O)C1=CN(Cc2ccccc2)C=CC1
Genome polyprotein [2]
  IC50: > 100 µM
Genome polyprotein [3]
  IC50: 25.3 µM

## Cc1cc(C(=O)CSc2nc(N)cc(=O)[nH]2)c(C)n1Cc1ccc2c(c1)OCO2
Genome polyprotein [2]
  IC50: > 100 µM
Genome polyprotein [3]
  IC50: 16.1 µM

## O=C(CCCCC(=O)N/N=C/c1ccc(O)cc1O)N/N=C/c1ccc(O)cc1O
Genome polyprotein [2]
  IC50: > 25 µM
Genome polyprotein [3]
  IC50: 4.29 µM

## Cc1ccccc1COc1ccc(C(=O)[C@@H]2C(=O)C(=O)N(Cc3ccncc3)[C@H]2c2cccc(O)c2)cc1
Genome polyprotein [2]
  IC50: > 100 µM
Genome polyprotein [3]
  IC50: 9.62 µM

## O=C(O)CCC(=O)N1NC(c2c(O)nc3ccc(Cl)cc3c2-c2ccccc2)=C[C@@H]1c1ccc(Br)cc1
Genome polyprotein [4]
  IC50: 44.5 µM
Dengue virus type 2
  EC50: > 100 µM
[1]
  CC50 at 48 h: > 100 µM
Genome polyprotein [5]
  IC50: 4.42 µM

## O=C(O)COc1ccccc1/C=N\NC(=O)Cc1csc(Nc2cccc(C(F)(F)F)c2)n1
Genome polyprotein [4]
  IC50: > 100 µM
Genome polyprotein [5]
  IC50: 12.4 µM

## O=C(Cn1ccc(=O)[nH]c1=O)Nc1ccc(O)c([N+](=O)[O-])c1
Genome polyprotein [2]
  IC50: > 100 µM
Genome polyprotein [3]
  IC50: 29 µM

## Cc1cc(/C=N\NC(=O)Nc2ccccc2)c(C)n1-c1cc(C(=O)O)cc(C(=O)O)c1
Genome polyprotein [4]
  IC50: > 100 µM
Genome polyprotein [5]
  IC50: 20.3 µM

## Cc1ccc(C23CC4CC(CC(C(=O)Nc5cccc(C(=O)O)c5)(C4)C2)C3)cc1
Genome polyprotein [4]
  IC50: > 100 µM
Genome polyprotein [5]
  IC50: 37.5 µM

## O=C(O)c1cccc(NC(=O)c2ccc(CSc3ccc(Br)cc3)cc2)c1
Genome polyprotein [4]
  IC50: > 100 µM
Genome polyprotein [5]
  IC50: 7.99 µM

## COc1ccc(/C=C2/CN(CCCC(=O)O)C(=O)C2=O)cc1
Dengue virus type 2
  EC50: > 100 µM
[1]
  CC50 at 48 h: > 100 µM
Genome polyprotein [2]
  IC50: 4.47 µM
Genome polyprotein [3]
  IC50: 8.78 µM
Genome polyprotein [6]
  IC50: 10.5 µM

## O=S(=O)(O)c1cccc(NNc2ccc(Nc3ccccc3)cc2)c1
Genome polyprotein [4]
  IC50: 7.14 µM
Dengue virus type 2
  EC50: > 100 µM
[1]
  CC50 at 48 h: > 100 µM
Genome polyprotein [7]
  IC50: 7.62 µM
Genome polyprotein [8]
  IC50: 10.2 µM
Genome polyprotein [5]
  IC50: 7.56 µM
Genome polyprotein [6]
  IC50: 10.7 µM

## Cc1c(CC(=O)N[C@@H](Cc2c[nH]c3ccc(O)cc23)C(=O)O)c(=O)oc2cc3occ(C(C)(C)C)c3cc12
Genome polyprotein [4]
  IC50: > 100 µM
Genome polyprotein [5]
  IC50: 11.9 µM

## COc1cc(/C=C2/NC(=O)N(Cc3ccc(Cl)cc3Cl)C2=O)ccc1O[C@H](C)C(=O)O
Genome polyprotein [4]
  IC50: > 100 µM
Genome polyprotein [5]
  IC50: 11.3 µM

## O=C1NC(=O)/C(=C\c2ccc(O)cc2)N1
Genome polyprotein [2]
  IC50: > 100 µM
Genome polyprotein [3]
  IC50: 27.6 µM

## O=C(O)c1ccccc1/C=N/NC(=O)c1cc(-c2ccco2)nc2ccccc12
Genome polyprotein [4]
  IC50: 4.91 µM
Dengue virus type 2
  EC50: > 100 µM
[1]
  CC50 at 48 h: > 100 µM
Genome polyprotein [5]
  IC50: 4.8 µM
Genome polyprotein [6]
  IC50: 4.34 µM

## CCN(CC)c1ccc(/C=N\Nc2ccc(Cl)c(C(=O)O)c2)c(O)c1
Genome polyprotein [4]
  IC50: 87.1 µM
Dengue virus type 2
  EC50: 50 µM
[1]
  CC50 at 48 h: 75.1 µM
Genome polyprotein [5]
  IC50: 13.5 µM

## O=S(=O)(Nc1ccccc1)c1cc(S(=O)(=O)Nc2ccccc2)c2cc(O)ccc2c1
Genome polyprotein [2]
  IC50: > 100 µM
Genome polyprotein [3]
  IC50: 21.1 µM

## CCOc1cc(/C=C2\C(=O)N(c3ccc4ccccc4c3)N=C2C)ccc1OCCC(=O)O
Genome polyprotein [4]
  IC50: > 100 µM
Genome polyprotein [5]
  IC50: 7.11 µM

## O=C(N/N=C\c1ccccc1C(=O)O)c1ccc(COc2ccc3ccccc3c2)cc1
Genome polyprotein [4]
  IC50: > 100 µM
Genome polyprotein [5]
  IC50: 8.81 µM

## O=C(O)COc1ccc(Br)cc1/C=C1\CC/C(=C\c2cc(Br)ccc2OCC(=O)O)C1=O
Genome polyprotein [4]
  IC50: 19.5 µM
Dengue virus type 2
  EC50: > 100 µM
[1]
  CC50 at 48 h: > 100 µM
Genome polyprotein [5]
  IC50: 2.81 µM

## O=C(O)c1ccccc1C(=O)Nc1nc(-c2ccc3ccccc3c2)cs1
Genome polyprotein [4]
  IC50: > 100 µM
Genome polyprotein [5]
  IC50: 14.5 µM

## O=C(c1cccc([N+](=O)[O-])c1)c1no[n+]([O-])c1C(=O)c1cccc([N+](=O)[O-])c1
Genome polyprotein [2]
  IC50: > 100 µM
Genome polyprotein [3]
  IC50: 31.4 µM

## O=C1C(=O)N(Cc2cccnc2)[C@H](c2cccc(Oc3ccccc3)c2)/C1=C(/O)c1ccco1
Genome polyprotein [2]
  IC50: > 100 µM
Genome polyprotein [3]
  IC50: 12.8 µM

## Cc1ccc(Cl)cc1NS(=O)(=O)c1ccc(NS(=O)(=O)c2ccc3ccccc3c2)cc1
Genome polyprotein [4]
  IC50: 64.2 µM
Dengue virus type 2
  EC50: 12 µM
[1]
  CC50 at 48 h: 22.7 µM
Genome polyprotein [5]
  IC50: 9.28 µM

## N#Cc1c(NC(=O)c2cccc(S(=O)(=O)Nc3ccc(C(=O)O)cc3)c2)sc2c1CCCC2
Genome polyprotein [4]
  IC50: > 100 µM
Genome polyprotein [5]
  IC50: 17.6 µM

## COc1ccc(CN(CC[C@@H](c2ccccc2)c2ccco2)C(=O)c2ccoc2)cc1
Genome polyprotein [2]
  IC50: > 25 µM
Genome polyprotein [3]
  IC50: 2.91 µM

## COc1cc(NS(=O)(=O)c2ccc(NC(=O)/C=C/c3cccc4ccccc34)cc2)nc(OC)n1
Genome polyprotein [4]
  IC50: > 100 µM
Genome polyprotein [5]
  IC50: 6.83 µM

## Cc1ccc(C)c(C(=O)C2=C(O)C(=O)N(CCc3ccccc3)[C@@H]2c2ccc(O)cc2)c1
Genome polyprotein [2]
  IC50: > 100 µM
Genome polyprotein [3]
  IC50: 9.84 µM

## COc1cc(CNc2ccc(C(=O)O)cc2)ccc1OCc1ccccc1Cl
Genome polyprotein [4]
  IC50: > 100 µM
Genome polyprotein [5]
  IC50: 13.2 µM

## COc1ccc2c(c1)C(CC(=O)O)CN2Cc1ccccc1 (stereo unspecified)
Genome polyprotein [2]
  IC50: > 100 µM
Genome polyprotein [3]
  IC50: 27.5 µM

## Cc1cc(O)c2c(c1)C(=O)c1cc(O)cc(O)c1C2=O [EMODIN]
Dengue virus type 2
  EC50: 10.9 µM
[1]
  CC50 at 48 h: 30.7 µM
Genome polyprotein [2]
  IC50: 79.8 µM
Genome polyprotein [3]
  IC50: 16.9 µM
